Measurements: ChEMBL document CHEMBL4196180, “Semisynthesis of ω-Hydroxyalkylcarbonate Derivatives of Hydroxytyrosol as Antitrypanosome Agents” (J Nat Prod, 2018)

What was measured:
[1] = test system: Trypanosoma brucei brucei; assay: Anti-parasitic activity against Trypanosoma brucei brucei 427 infected in human MRC5 cells assessed as reduction in parasite proliferation after 72 hrs by Alamar blue assay; format: functional, organism-based; details: Trypanosoma brucei, 427, 72 h; in the assay text read “bloodstream forms” for “infected in human MRC5 cells”
In short: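 Bloodstream-form T. brucei brucei single-marker S427 (S16), grown in HMI-9 with 10% hiFBS at 37 °C, 5% CO2. Parasites seeded at 1 × 10^4 BSF/mL with increasing compound concentrations for 72 h at 37 °C, 5% CO2. Proliferation read by alamarBlue fluorescence (ex 550/em 590 nm); IC50 = 50% inhibition of parasite growth.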

[2] = test system: Trypanosoma brucei brucei; assay: Potency index, ratio of hydroxytyrosol IC50 to compound IC50 for Trypanosoma brucei brucei 427 […]; format: functional
In short: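 Activity gain calculated as IC50 of hydroxytyrosol against bloodstream-form T. brucei divided by IC50 of the derivative. Both come from the 72 h alamarBlue assay.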

MRC5 = assay: Cytotoxicity against human MRC5 cells assessed as inhibition of cell growth after 72 hrs by MTT assay; format: cell-based; details: MRC5, 72 h
In short: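 MRC-5 lung fibroblasts kept in low-glucose DMEM with 10% hiFBS and penicillin/streptomycin at 37 °C, 5% CO2, 100% humidity. Cells trypsinized (0.25%), seeded at 5000 cells/well with increasing compound concentrations, incubated 72 h at 37 °C. MTT colorimetric read-out; IC50 = concentration inhibiting growth 50% vs untreated cells.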

[3] = Selectivity index, ratio of IC50 for MRC5 cells to IC50 for Trypanosoma brucei brucei 427 […]; format: toxicity, cell-based; details: read-out: Ratio IC50
[4] = test system: Trypanosoma brucei brucei; assay: Anti-parasitic activity against Trypanosoma brucei brucei 427 bloodstream forms assessed as reduction in parasite proliferation after 72 hrs by Alamar blue assay; details: Trypanosoma brucei, 427, 72 h

Structure (SMILES) | IC50 [1] [µM] | Ratio IC50 [2] | IC50 (MRC5) [µM] | selectivity ratio [3] | IC50 [4] [µM]
O=C(OCCCCOC(=O)OCCc1ccc(OCc2ccccc2)c(OCc2ccccc2)c1)OCCc1ccc(OCc2ccccc2)c(OCc2ccccc2)c1 | > 10 |  |  |  | 
O=C(OCCCCCCOC(=O)OCCc1ccc(OCc2ccccc2)c(OCc2ccccc2)c1)OCCc1ccc(OCc2ccccc2)c(OCc2ccccc2)c1 | 8.1 | 5.9 |  |  | 
O=C(OCCCCCCO)OCCc1ccc(O)c(O)c1 | 4.1 | 11.6 | > 50 | > 12 | 
O=C(OCCCCOC(=O)OCCc1ccc(O)c(O)c1)OCCc1ccc(O)c(O)c1 | 4 | 12 | > 50 | > 13 | 
CCCCCCCCCCCCOC(=O)OCCc1ccc(O)c(O)c1 | 1.1 | 44.4 | 12.4 | 12 | 
O=C(OCCCCCCCCO)OCCc1ccc(OCc2ccccc2)c(OCc2ccccc2)c1 |  | 8.3 |  |  | 5.7
CCCCCCOC(=O)OCCc1ccc(OCc2ccccc2)c(OCc2ccccc2)c1 | > 10 |  |  |  | 
O=C(OCCOC(=O)OCCc1ccc(OCc2ccccc2)c(OCc2ccccc2)c1)OCCc1ccc(OCc2ccccc2)c(OCc2ccccc2)c1 |  | 8.4 |  |  | 5.7
CCCCCCOC(=O)OCCc1ccc(O)c(O)c1 | 0.2 | 263.9 | 11.2 | 62 | 
O=C(OCCO)OCCc1ccc(O)c(O)c1 | 6.4 | 7.4 |  |  | 
O=C(OCCCCCCCCO)OCCc1ccc(O)c(O)c1 |  | 32.8 | > 50 | > 35 | 1.5
O=C(OCCc1ccc(O)c(O)c1)OCCc1ccc(O)c(O)c1 | 1.3 | 37.1 | > 50 | > 39 | 
CCCCCCCCCCCCCCCCOC(=O)OCCc1ccc(O)c(O)c1 | 6.2 | 7.7 |  |  | 
O=C(OCCCCO)OCCc1ccc(OCc2ccccc2)c(OCc2ccccc2)c1 | > 10 |  |  |  | 
O=C(OCCCCCCOC(=O)OCCc1ccc(O)c(O)c1)OCCc1ccc(O)c(O)c1 | 2.1 | 22.6 | > 50 | > 24 | 
O=C(OCCCCCCO)OCCc1ccc(OCc2ccccc2)c(OCc2ccccc2)c1 | 4.1 | 11.6 | > 50 | > 12 | 
CCCCCCCCCCCCOC(=O)OCCc1ccc(OCc2ccccc2)c(OCc2ccccc2)c1 | > 10 |  |  |  | 
O=C(OCCCCO)OCCc1ccc(O)c(O)c1 | > 10 |  |  |  | 
O=C(OCCc1ccc(OCc2ccccc2)c(OCc2ccccc2)c1)OCCc1ccc(OCc2ccccc2)c(OCc2ccccc2)c1 | > 10 |  |  |  | 
CCCCCCCCOC(=O)OCCc1ccc(O)c(O)c1 |  | 89.6 | 37.9 | 72 | 0.5
O=C(OCCCCCCCCOC(=O)OCCc1ccc(OCc2ccccc2)c(OCc2ccccc2)c1)OCCc1ccc(OCc2ccccc2)c(OCc2ccccc2)c1 | 6.2 | 7.7 |  |  | 
CCOC(=O)OCCc1ccc(O)c(O)c1 | 1.4 | 33.7 | 34.5 | 25 | 
CCCCCCCCCCCCCCOC(=O)OCCc1ccc(O)c(O)c1 | 1.4 | 33.2 | 9.1 | 6 | 
O=C(OCCO)OCCc1ccc(OCc2ccccc2)c(OCc2ccccc2)c1 | 9.4 | 5 |  |  | 
O=C(OCCCCCCCCOC(=O)OCCc1ccc(O)c(O)c1)OCCc1ccc(O)c(O)c1 | 1 | 47.5 | > 50 | > 50 | 
O=C(OCCOC(=O)OCCc1ccc(O)c(O)c1)OCCc1ccc(O)c(O)c1 | 3.8 | 12.6 | > 50 | > 13 | 
CCCCOC(=O)OCCc1ccc(O)c(O)c1 | 7.2 | 6.6 |  |  | 
